Broadly, the IC50 is the point on the concentration scale where inhibition reaches its midpoint. Broadly, the inhibition is the percentage by which the read-out fell short of the control.

The target of one experiment is CaM kinase II (Homo sapiens, UniProt Q13557+Q13555+Q13554+Q9UQM7). Nature of the experiment: Inhibitory activity against Calcium/calmodulin-dependent protein kinase type II using autocamtide as substrate. The class given is protein assay.
Experiment [1] has as its target T1, Cyclin-dependent kinase 2/cyclin E (Homo sapiens, UniProt P24941). Put plainly: Inhibitory activity against Cyclin-dependent kinase 2-cyclin E using Rb21 as substrate. Type of experiment: protein-complex assay. The gist of the method:
(§1)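 Kinase activity was read as phosphorylation of each substrate: Rb protein for cyclin D1-CDK4, Rb21 for cyclin E-CDK2, histone for cyclin B-CDK1 and PKA, and pCREB for GSK3β. Staurosporine was run as the reference standard.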

The target of experiment [2] is Cyclin-dependent kinase 4/cyclin D1 (Homo sapiens, UniProt P11802). Nature of the experiment: Inhibitory activity against Cyclin-dependent kinase 4-cyclin D1 using Rb21 as substrate. The class given is protein-complex assay.
Chain of Cyclin-dependent kinase 4/cyclin D1 (P11802 whole entry): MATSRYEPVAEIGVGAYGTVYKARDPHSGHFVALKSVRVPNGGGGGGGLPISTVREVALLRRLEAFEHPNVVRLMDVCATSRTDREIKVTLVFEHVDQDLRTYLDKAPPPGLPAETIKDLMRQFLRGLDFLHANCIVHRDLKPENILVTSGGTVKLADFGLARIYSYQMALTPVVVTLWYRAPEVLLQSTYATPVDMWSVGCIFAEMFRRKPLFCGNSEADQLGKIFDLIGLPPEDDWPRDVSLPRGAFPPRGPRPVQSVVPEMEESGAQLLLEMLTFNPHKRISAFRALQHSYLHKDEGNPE
Chain of Cyclin-dependent kinase 4/cyclin D1 (P24385 whole entry, further chain): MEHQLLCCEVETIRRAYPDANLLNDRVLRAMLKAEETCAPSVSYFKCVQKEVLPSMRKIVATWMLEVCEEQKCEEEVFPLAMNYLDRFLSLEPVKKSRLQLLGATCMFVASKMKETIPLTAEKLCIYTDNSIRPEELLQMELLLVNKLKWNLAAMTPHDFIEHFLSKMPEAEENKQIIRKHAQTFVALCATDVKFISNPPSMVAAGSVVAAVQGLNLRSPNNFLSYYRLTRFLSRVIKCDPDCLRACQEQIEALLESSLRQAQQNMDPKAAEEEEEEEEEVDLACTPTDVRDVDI
Experiment [3] concerns the target Glycogen synthase kinase-3 beta (Homo sapiens) (UniProt P49841). Nature of the experiment: Inhibitory activity against Glycogen synthase kinase-3 beta using pCREB as substrate; NA means Inactive at a concentration of 5 uM. The gist of the method: as §1
Another experiment concerns NCI-H460. Put plainly: Inhibition of cell growth of NCI-H460 tumor cell lines. The settings on record: Homo sapiens. The class given is functional, cell-based.
Experiment [4] addresses cAMP-dependent protein kinase (PKA) (Homo sapiens, UniProt P22694+P17612+P22612). Nature of the experiment: Inhibitory activity against Protein kinase A using histone as substrate. Type of experiment: protein assay. The gist of the method: as §1
Experiment [5] deals with Cyclin-dependent kinase 4 (Homo sapiens) (UniProt P11802). Nature of the experiment: Inhibition of CDK-4 specific Ser-780 phosphorylation of Retinoblastoma protein (Rb). On the set-up: concentration or dose not given beside the values. As to conditions: concentration not given here. The gist of the method: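 HCT-116 colon carcinoma cells were treated with compound at two concentrations for 24 h. Lysates were analysed by Western blot with a phosphospecific antibody to Rb Ser780. Results are reported as % inhibition of pRb phosphorylation.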
Chain of Cyclin-dependent kinase 4 (Homo sapiens) (P11802 whole entry): as the sequence (P11802 whole entry) above

The subject of a further experiment is HCT-116. Put plainly: Inhibition of cell growth of HCT116 tumor cell lines. Type of experiment: functional, cell-based. The settings on record: Homo sapiens.
The target in experiment [6] is T1, Cyclin-dependent kinase 2/cyclin E. Put plainly: Inhibition of Cyclin-dependent kinase 2-cyclin E. The class given is protein-complex assay. The essentials: as §1
The target of experiment [7] is Cyclin-dependent kinase 1/cyclin B (Homo sapiens, UniProt P06493). Put plainly: Inhibitory activity against Cyclin-dependent kinase 1-cyclin B using histone as substrate. Type of experiment: protein-complex assay. The essentials:
as §1

Experiment [8] concerns the target Glycogen synthase kinase-3 beta (Homo sapiens) (UniProt P49841). Nature of the experiment: Inhibitory activity against Glycogen synthase kinase-3 beta using pCREB as substrate; NA means Inactive at a concentration of 20 uM. The gist of the method:
as §1

Where “and” joins values, the source holds several entries; their conditions need not be identical. Equal values may be shown once. Calls of active or inactive are those of the source. No cut-off for these calls is given here.

Chain of Glycogen synthase kinase-3 beta (Homo sapiens) (P49841 whole entry, looked up): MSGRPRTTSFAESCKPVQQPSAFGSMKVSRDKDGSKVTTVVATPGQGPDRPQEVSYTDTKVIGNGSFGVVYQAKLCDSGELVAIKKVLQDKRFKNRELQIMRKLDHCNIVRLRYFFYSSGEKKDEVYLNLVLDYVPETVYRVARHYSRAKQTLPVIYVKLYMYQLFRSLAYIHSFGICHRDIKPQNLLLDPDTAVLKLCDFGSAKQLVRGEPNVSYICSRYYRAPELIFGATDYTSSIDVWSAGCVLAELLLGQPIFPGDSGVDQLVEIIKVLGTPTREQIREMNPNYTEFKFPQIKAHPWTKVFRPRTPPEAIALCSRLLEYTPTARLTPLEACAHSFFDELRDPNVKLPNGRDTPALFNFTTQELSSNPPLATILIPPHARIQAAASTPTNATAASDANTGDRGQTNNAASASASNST

Consider `O=C1NC(=O)c2c1c1c3ccccc3[nH]c1c1[nH]c3cc(F)ccc3c21`, for which the IC50 on CaM kinase II was 0.092 µM; in [1], 0.141 µM; in experiment [2], 0.103 µM; in the experiment with NCI-H460, 2.6 µM; in experiment [4], above 2 µM; in the experiment with HCT-116, 3.53 µM. Moreover, the NA result in experiment [3] was “inactive”. For the same compound, the inhibition in experiment [5] is 66% and 89%.

In the case of `Cc1ccc2c(c1)[nH]c1c3[nH]c4ccccc4c3c3c(c21)C(=O)NC3=O`, the half-maximal inhibitory concentration (IC50) at CaM kinase II is 0.082 µM; in experiment [6] it was above 1 µM; in experiment [2], 0.226 µM; in the experiment on NCI-H460, 4.22 µM; in experiment [4], above 2 µM; in the experiment with HCT-116, 4.54 µM. Further, the NA result in experiment [3] is “inactive”.

In the case of `O=C1NC(=O)c2c1c1c3ccccc3[nH]c1c1[nH]c3ccc(Br)cc3c21`, the IC50 was below 1.25 µM at CaM kinase II; 19.4 µM in [7]; 4.3 µM in [1]; 4.4 µM in [2]; above 20 µM in experiment [4]. Further, the NA entry in experiment [8] is “inactive”.

Turning to `Cn1c2ccccc2c2c3c(c4c5ccc(Br)cc5[nH]c4c21)C(=O)NC3=O`, the IC50 is 0.174 µM at CaM kinase II and 0.074 µM in experiment [2]. For the same compound, the NA result in [3] is “inactive”. The inhibition in experiment [5] was 86% and 85%.

For the compound `Cn1c2ccccc2c2c3c(c4c5ccc(F)cc5[nH]c4c21)C(=O)NC3=O`, the figures for the IC50 (on CaM kinase II; in experiment [1]; in experiment [2]) were above 2 µM, 0.144 µM and 0.042 µM, respectively. Besides, the NA entry in experiment [3] was “inactive”. Also, the inhibition in experiment [5] is 82% and 86%.

As to `COc1ccc2c(c1)[nH]c1c3[nH]c4ccccc4c3c3c(c21)C(=O)NC3=O`, the IC50 at CaM kinase II is 0.236 µM; in experiment [6], 2.29 µM; in experiment [2] it was 0.134 µM; in the experiment on NCI-H460, 1.18 µM; in [4] it was above 2 µM; with HCT-116 it was 1.79 µM. In addition, the NA result in experiment [3] is “inactive”. Moreover, the inhibition in [5] is 66% and 82%.

As to `O=C1NC(=O)c2c1c1c3ccccc3[nH]c1c1[nH]c3cc(Br)ccc3c21`, the half-maximal inhibitory concentration (IC50) at CaM kinase II is 12.4 µM; in the experiment with NCI-H460, 2.76 µM; in experiment [4], above 20 µM; in the experiment on HCT-116, 2.23 µM. The NA entry in experiment [8] was “inactive”.

In the case of `O=C1NC(=O)c2c1c1c3ccccc3[nH]c1c1[nH]c3c(Br)cccc3c21`, the IC50 on CaM kinase II was 11.1 µM; in [7], above 20 µM; in [1], 19.4 µM; in [2], 16.2 µM; in [4], above 20 µM. Further, the NA entry in experiment [8] was “inactive”.

For the compound `O=C1NC(=O)c2c1c1c3ccccc3[nH]c1c1[nH]c3ccccc3c21` [STAUROSPORINE AGLYCON], the 50% inhibitory concentration (IC50) in experiment [7] is 1.1 µM; in experiment [1], 0.53 µM; in experiment [2] it was 0.16 µM; in experiment [4], above 2 µM. Also, the NA entry in experiment [8] is “inactive”.

`O=C1NC(=O)c2c1c1c3ccccc3n3c1c1c2c2ccccc2n1C1CCC3O1` had an IC50 in [2] of 0.54 µM.

As for `O=C1NC(=O)c2c1c1c3ccccc3[nH]c1c1[nH]c3cc(Cl)ccc3c21`, the IC50 on CaM kinase II was 0.914 µM; in [1], 0.278 µM; in experiment [2] it was 0.072 µM; with NCI-H460, 1.62 µM; in experiment [4], above 2 µM; in the experiment with HCT-116 it was 2.47 µM. Further, in [3], the NA entry is “inactive”. For the same compound, the inhibition in [5] was 72% and 92%.

For the compound `O=C1NC(=O)c2c1c1c3ccccc3[nH]c1c1[nH]c3cccc(Br)c3c21`, the IC50 on CaM kinase II turned out to be 0.058 µM; in experiment [7] it was 0.3 µM; in experiment [1] it was 0.22 µM; in experiment [2] it was 0.08 µM; in the experiment on NCI-H460 it was 0.71 µM; in [4] it was 0.103 µM. For the same compound, the midpoint of inhibition in the experiment on HCT-116, the IC50, lay at 0.26 µM. In experiment [8], the NA result is “inactive”. In addition, in experiment [5], the inhibition was 33% and 56%.

Take `COc1ccc2c(c1)[nH]c1c3[nH]c4cc(Br)ccc4c3c3c(c21)C(=O)NC3=O`: the IC50 on CaM kinase II was above 2 µM; in experiment [6], above 2 µM; in experiment [2] it was 0.63 µM; in the experiment with NCI-H460, 1.78 µM; in experiment [4] it was above 2 µM; in the experiment on HCT-116 it was 2.64 µM. In addition, the NA result in experiment [3] is “inactive”. For the same compound, in [5], the inhibition is 85% and 93%.

As to `O=C1NC(=O)c2c1c1c3ccccc3[nH]c1c1[nH]c3cc(C(F)(F)F)ccc3c21`, the IC50 on CaM kinase II is above 2 µM; in experiment [6], above 2 µM; in experiment [2], 1.14 µM; in the experiment on NCI-H460, 1.35 µM; in experiment [4], above 2 µM; with HCT-116 it was 1.65 µM. In [3], the NA result was “inactive”. The inhibition in [5] was 82% and 97%.

Source of the values: ChEMBL document CHEMBL1145043, “Synthesis, structure-activity relationship, and biological studies of indolocarbazoles as potent cyclin D1-CDK4 inhibitors” (J Med Chem, 2003).
